# Assay results: ChEMBL document CHEMBL1135458, “Discovery and biological evaluation of a new family of potent modulators of multidrug resistance: reversal of multidrug resistance of mouse lymphoma cells by new natural jatrophane diterpenoids isolated from Euphorbia species” (2002)
# Tests used:
# Assay type in all cases: functional
# Lymphoma cell line [1] = assay: Ability to reverse the multidrug resistance (MDR) of mouse Lymphoma cells, FL-1at 2 ug/mL; parameters: reference not given here
# Outline: (§1)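 L5178 mouse T-cell lymphoma cells carrying the MDR1 gene (via pHa MDR1/A retrovirus, kept under 60 ng/mL colchicine), with the L5178Y parent line. Cells grown in McCoy's 5A with 10% heat-inactivated horse serum. Cells at 2 × 10^6/mL in serum-free medium were given compound (1.0 mg/mL DMSO stock) for 10 min at room temperature. Rhodamine 123 (5.2 µM final) was then added for 20 min at 37 °C. Cells were washed twice, resuspended in PBS, and read by flow cytometry for FSC, SSC and FL-1.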
# Lymphoma cell line [2] = assay: Ability to reverse the multidrug resistance (MDR) of mouse Lymphoma cells, FL-1at 20 ug/mL; parameters: reference not given here; outline: as §1
# Lymphoma cell line [3] = assay: Ability to reverse the multidrug resistance (MDR) of mouse Lymphoma cells, by shrinkage (FSC) at 20 ug/mL.; outline: as §1
# Lymphoma cell line [4] = assay: Ability to reverse the multidrug resistance (MDR) of mouse Lymphoma cells, by Granulation (SSC) at 2 ug/mL.; outline: as §1
# Lymphoma cell line [5] = assay: Ability to reverse the multidrug resistance (MDR) of mouse Lymphoma cells, by Granulation (SSC) at 20 ug/mL.; outline: as §1
# Lymphoma cell line [6] = assay: Ability to reverse the multidrug resistance (MDR) of mouse Lymphoma cells, fluorescence activity ratio at 2 ug/mL.
# Outline: (§2)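 Rhodamine 123 accumulation by flow cytometry. MDR1-transduced L5178 mouse lymphoma cells and parental L5178Y cells at 2 × 10^6/mL in serum-free McCoy's 5A. Compound from DMSO stock for 10 min at room temperature, then 5.2 µM rhodamine 123 for 20 min at 37 °C, with two washes. Activity ratio: treated/untreated fluorescence of MDR cells divided by treated/untreated fluorescence of parental cells.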
# Lymphoma cell line [7] = assay: Ability to reverse the multidrug resistance (MDR) of mouse Lymphoma cells, fluorescence activity ratio at 20 ug/mL.; outline: as §2
# Lymphoma cell line [8] = assay: Ability to reverse the multidrug resistance (MDR) of mouse Lymphoma cells, by shrinkage (FSC) at 2 ug/mL.; outline: as §1
# Lymphoma cell line [9] = assay: Ability to reverse the multidrug resistance (MDR) of mouse Lymphoma cells, FL-1at 4 ug/mL; outline: as §1
# Lymphoma cell line [10] = assay: Ability to reverse the multidrug resistance (MDR) of mouse Lymphoma cells, by shrinkage (FSC) at 4 ug/mL.; outline: as §1
# Lymphoma cell line [11] = assay: Ability to reverse the multidrug resistance (MDR) of mouse Lymphoma cells, by Granulation (SSC) at 4 ug/mL.; outline: as §1
# Lymphoma cell line [12] = assay: Ability to reverse the multidrug resistance (MDR) of mouse Lymphoma cells, fluorescence activity ratio at 4 ug/mL.; outline: as §2
# Lymphoma cell line [13] = assay: Ability to reverse the multidrug resistance (MDR) of mouse Lymphoma cells, FL-1at 5 ug/mL; outline: as §1
# Lymphoma cell line [14] = assay: Ability to reverse the multidrug resistance (MDR) of mouse Lymphoma cells, by shrinkage (FSC) at 5 ug/mL.; outline: as §1
# Lymphoma cell line [15] = assay: Ability to reverse the multidrug resistance (MDR) of mouse Lymphoma cells, by Granulation (SSC) at 5 ug/mL.; outline: as §1
# Lymphoma cell line [16] = assay: Ability to reverse the multidrug resistance (MDR) of mouse Lymphoma cells, fluorescence activity ratio at 5 ug/mL.; outline: as §2
SMILES,FL-1 (Lymphoma cell line [1]),FL-1 (Lymphoma cell line [2]),FSC (Lymphoma cell line [3]),SSC (Lymphoma cell line [4]),SSC (Lymphoma cell line [5]),Fluorescence activity ratio (Lymphoma cell line [6]),Fluorescence activity ratio (Lymphoma cell line [7]),FSC (Lymphoma cell line [8]),FL-1 (Lymphoma cell line [9]),FSC (Lymphoma cell line [10]),SSC (Lymphoma cell line [11]),Fluorescence activity ratio (Lymphoma cell line [12]),FL-1 (Lymphoma cell line [13]),FSC (Lymphoma cell line [14]),SSC (Lymphoma cell line [15]),Fluorescence activity ratio (Lymphoma cell line [16])
CC(=O)O[C@@H]1[C@@H](OC(C)=O)C(C)(C)/C=C/[C@H](C)[C@H](OC(C)=O)[C@@]2(OC(C)=O)C[C@H](C)[C@H](OC(=O)c3ccccc3)/C2=C\[C@](C)(O)[C@@H]1OC(C)=O,37.12,41.9,658.03,166.49,175.29,4.31,4.86,641.56,–,–,–,–,–,–,–,–
CC(=O)O[C@@H]1[C@@H](OC(C)=O)C(C)(C)/C=C/[C@H](C)C(=O)[C@@]2(OC(C)=O)C[C@@H](C)[C@H](OC(=O)c3ccccc3)/C2=C\[C@](C)(O)[C@@H]1OC(C)=O,532.78,401.98,565.55,237.88,232.7,8.87,6.7,562.62,–,–,–,–,–,–,–,–
CC(=O)O[C@@H]1[C@@H](OC(C)=O)C(C)(C)/C=C/[C@H](C)[C@H](OC(C)=O)[C@@]2(OC(C)=O)C[C@@H](C)[C@H](OC(=O)c3ccccc3)[C@@H]2/C=C(\C)[C@@H]1O,180.81,299.93,654.67,165.87,167.73,20.98,34.79,653.55,–,–,–,–,–,–,–,–
C=C1[C@H](OC(C)=O)[C@@H](O)[C@@H](OC(=O)c2cccnc2)C(C)(C)/C=C/[C@H](C)[C@H](OC(C)=O)[C@@]2(O)C[C@@](C)(OC(C)=O)[C@H](OC(=O)c3ccccc3)[C@@H]2[C@H]1OC(C)=O,155.62,878.14,636.35,301.64,291.38,12.75,71.98,632.81,–,–,–,–,–,–,–,–
C=C1[C@H](OC(=O)C(C)C)[C@@H](OC(C)=O)[C@@H](OC(C)=O)C(C)(C)/C=C/[C@@H](C)C(=O)[C@@]2(OC(C)=O)C[C@@](C)(OC(C)=O)[C@H](OC(C)=O)[C@@H]2[C@H]1OC(C)=O,166.44,444.35,620.4,246.26,254.87,5.52,14.75,589.78,–,–,–,–,–,–,–,–
C=C1[C@H](OC(C)=O)[C@@H](OC(C)=O)[C@@H](OC(C)=O)C(C)(C)/C=C/[C@H](C)[C@H](OC(C)=O)[C@@]2(O)C[C@@](C)(OC(C)=O)[C@H](OC(=O)c3ccccc3)[C@@H]2[C@H]1OC(C)=O,505.23,888.3,587.54,239.85,239.54,16.77,29.48,577.39,–,–,–,–,–,–,–,–
C=C1[C@H](OC(=O)C(C)C)[C@H](OC(=O)C(C)C)[C@@H](OC(C)=O)C(C)(C)[C@@H]2O[C@H]2[C@@H](C)C(=O)[C@@]2(OC(C)=O)C[C@@](C)(OC(C)=O)[C@H](OC(C)=O)[C@@H]2[C@H]1OC(C)=O,31.98,34.14,667.76,165.11,176.12,3.71,3.96,659.4,–,–,–,–,–,–,–,–
CC(=O)O[C@@H]1[C@@H](OC(C)=O)C(C)(C)/C=C/[C@H](C)C(=O)[C@@]2(OC(C)=O)C[C@@H](C)[C@H](OC(=O)c3ccccc3)/C2=C\[C@](C)(OC(C)=O)[C@@H]1OC(C)=O,634.88,965.2,563.73,238.57,228.49,10.57,16.08,561.94,–,–,–,–,–,–,–,–
C=C1[C@H](OC(C)=O)C[C@@H](OC(=O)c2cccnc2)C(C)(C)/C=C/[C@@H](C)C(=O)[C@@]2(OC(C)=O)C[C@H](C)[C@H](OC(C)=O)[C@@H]2[C@H]1OC(C)=O,423.87,906.08,640.31,300.61,297.54,34.74,74.27,634.95,–,–,–,–,–,–,–,–
CC(=O)O[C@@H]1[C@@H](OC(C)=O)C(C)(C)/C=C/[C@H](C)C(=O)C2(OC(C)=O)C[C@@](C)(O)[C@H](OC(=O)c3ccccc3)/C2=C\[C@](C)(OC(C)=O)[C@@H]1OC(C)=O (stereo partly drawn),525.32,764.3,555.8,235.31,231.39,8.75,12.73,558.57,–,–,–,–,–,–,–,–
C=C1[C@H](OC(=O)C(C)C)[C@@H](O)[C@@H](OC(C)=O)C(C)(C)/C=C/[C@H](C)[C@H](OC(C)=O)[C@@]2(O)C[C@@](C)(OC(C)=O)[C@H](OC(=O)c3ccccc3)[C@@H]2[C@H]1OC(C)=O,90.12,–,–,333.78,–,6.3,–,625.31,32.37,638.02,335.77,2.26,–,–,–,–
C=C1[C@H](OC(C)=O)CC(=O)C(C)(C)/C=C/[C@@H](C)C(=O)[C@@]2(OC(C)=O)C[C@@](C)(OC(C)=O)[C@H](OC(C)=O)[C@@H]2[C@H]1OC(C)=O [ESULATIN B],31.47,95.54,631.19,313.58,307.84,2.58,7.83,642.45,–,–,–,–,–,–,–,–
C=C1[C@H](OC(C)=O)C[C@@H](OC(C)=O)C(C)(C)/C=C/[C@@H](C)C(=O)[C@@]2(OC(C)=O)C[C@@](C)(OC(C)=O)[C@H](OC(C)=O)[C@@H]2[C@H]1OC(C)=O [ESULATIN D],35.43,–,–,336.52,–,2.47,–,626.3,57.73,638.32,339.15,4.03,–,–,–,–
COc1ccc(CCN(C)CCCC(C#N)(c2ccc(OC)c(OC)c2)C(C)C)cc1OC (stereo not drawn) [VERAPAMIL],–,–,–,–,–,–,–,–,–,–,–,–,170.3,569.63,177.48,8.27
